Laboratory results: ChEMBL document CHEMBL4152207, “Discovery of potent and selective BRD4 inhibitors capable of blocking TLR3-induced acute airway inflammation” (Eur J Med Chem, 2018)
Activity calls are given as the source filed them. The rule behind the calls is not given here.

Assays:
[1] = AUC (0 to t) in rat at 10 mg/kg, iv; assay type: ADME, organism-based; settings: in vivo
Mus musculus [2] = assay: Anti-inflammatory activity in poly(I:C)-induced airway inflammation C57BL/6 mouse model assessed as reduction in mKC expression in lung at 10 mg/kg, ip administered 1 day prior to poly(I:C) stimulation and redosed on day 2 followed by poly(I:C) stimulation; assay type: functional, organism-based
Method in brief: (§1)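 Male C57BL/6J mice, 12 weeks old, were given 10 mg/kg i.p. one day before stimulation. The next day they got a second dose, immediately followed by intranasal poly(I:C) (300 μg in 50 μL PBS) or PBS alone. Compound was taken up in DMSO and diluted in 10% hydroxypropyl β-cyclodextrin in PBS. Mice were euthanized one day later and lung tissue was collected for cytokine expression.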

Mus musculus [3] = assay: Anti-inflammatory activity in poly(I:C)-induced airway inflammation C57BL/6 mouse model assessed as reduction in mCIG5 expression in lung at 10 mg/kg, ip administered 1 day prior to poly(I:C) stimulation and redosed on day 2 followed by poly(I:C) stimulation; assay type: functional, organism-based; method in brief: as §1
Mus musculus [4] = assay: Toxicity in mouse assessed as effect on RBC levels at 1 to 50 mg/kg, ip dosed daily for 1 month; assay type: organism-based; settings: in vivo
Mus musculus [5] = assay: Toxicity in mouse assessed as effect on platelet level at 1 to 50 mg/kg, ip dosed daily for 1 month; assay type: organism-based; settings: in vivo
Mus musculus [6] = assay: Hepatotoxicity in mouse assessed as effect on globulin level at 1 to 50 mg/kg, ip dosed daily for 1 month; assay type: toxicity, organism-based; settings: in vivo
Method in brief: (§2)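 Groups of n = 5 mice were dosed daily at 1-50 mg/kg for one month. Liver function markers (albumin, globulin, ALK, ALT) were measured alongside body weight, blood counts and renal markers.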

Mus musculus [7] = assay: Hepatotoxicity in mouse assessed as effect on ALT level at 1 to 50 mg/kg, ip dosed daily for 1 month; assay type: toxicity, organism-based; settings: in vivo; method in brief: as §2
Mus musculus [8] = assay: Hepatotoxicity in mouse assessed as effect on ALKP level at 1 to 50 mg/kg, ip dosed daily for 1 month; assay type: toxicity, organism-based; settings: in vivo; method in brief: as §2
[9] = molecular target: Adenosine receptor A2a (Homo sapiens) (UniProt P29274); assay: Displacement of [3H]-CGS 21680 from human recombinant adenosine A2A receptor at 10 uM after 120 mins by scintillation counting analysis relative to control
[10] = molecular target: Alpha-1A adrenergic receptor (Homo sapiens) (UniProt P35348); assay: Displacement of [3H]prazosin from human recombinant adrenergic alpha1A receptor at 10 uM after 120 mins by scintillation counting analysis relative to control
[11] = molecular target: B2 bradykinin receptor (Homo sapiens) (UniProt P30411); assay: Displacement of [3H]bradykinin from human recombinant B2 receptor at 10 uM after 60 mins by scintillation counting analysis relative to control
Rattus norvegicus = species on record: Rattus norvegicus; assay: Displacement of [3H]flunitrazepam from rat brain central BZD at 10 uM after 60 mins by radioligand binding assay relative to control
[12] = molecular target: Cannabinoid receptor 1 (Homo sapiens) (UniProt P21554); assay: Displacement of [3H]CP 55940 from human recombinant CB1 receptor at 10 uM after 120 mins by scintillation counting analysis relative to control
[13] = molecular target: Cannabinoid receptor 2 (Homo sapiens) (UniProt P34972); assay: Displacement of [3H]WIN 55212-2 from human recombinant CB2 receptor at 10 uM after 120 mins by scintillation counting analysis relative to control
[14] = molecular target: D(1A) dopamine receptor (Homo sapiens) (UniProt P21728); assay: Displacement of [3H]-SCH 23390 from human recombinant dopamine D1 receptor at 10 uM after 60 mins by scintillation counting analysis relative to control
[15] = molecular target: D(2) dopamine receptor (Homo sapiens) (UniProt P14416); assay: Displacement of [3H]7-OH-DPAT from human recombinant dopamine D2S receptor at 10 uM after 60 mins by scintillation counting analysis relative to control
[16] = molecular target: Glutamate [NMDA] receptor (Homo sapiens) (UniProt Q05586+Q12879+Q13224+O15399+O60391+Q14957+Q8TCU5); assay: Binding affinity to NMDA receptor (unknown origin) at 10 uM by antgonist radioligand assay relative to control; assay type: protein-complex assay
[17] = molecular target: Histamine H2 receptor (Homo sapiens) (UniProt P25021); assay: Displacement of [125I]APT from human recombinant histamine H2 receptor at 10 uM after 120 mins by scintillation counting analysis relative to control
[18] = molecular target: MAO-A (amine oxidase [flavin-containing] A) (Rattus norvegicus, UniProt P21396); assay: Displacement of [3H]Ro 41-1049 from rat MAO-A at 10 uM after 120 mins by scintillation counting analysis relative to control; settings: probe [3H]Ro 41-1049, read-out: Activity
[19] = molecular target: Muscarinic acetylcholine receptor M1 (Homo sapiens) (UniProt P11229); assay: Displacement of [125I]pirenzepine from human recombinant M1 receptor at 10 uM after 60 mins by scintillation counting analysis relative to control
[20] = molecular target: Muscarinic acetylcholine receptor M3 (Homo sapiens) (UniProt P20309); assay: Displacement of [3H]4-DAMP from human recombinant M3 receptor at 10 uM after 60 mins by scintillation counting analysis relative to control
[21] = molecular target: Delta-type opioid receptor (Homo sapiens) (UniProt P41143); assay: Displacement of [3H]DADLE from human recombinant delta opioid receptor after 60 mins by scintillation counting analysis relative to control
[22] = molecular target: Mu-type opioid receptor (Homo sapiens) (UniProt P35372); assay: Displacement of [3H]DAMGO from human recombinant mu opioid receptor at 10 uM after 120 mins by scintillation counting analysis relative to control
[23] = molecular target: Cav1.2 (L-type calcium channel) (Rattus norvegicus, UniProt P22002); assay: Displacement of [3H]nitrendipine from rat Cav1.2 (L-type) at 10 uM after 90 mins by scintillation counting analysis relative to control; settings: probe [3H]nitrendipine, read-out: Activity
hERG (KCNH2) = hERG (KCNH2) (Homo sapiens, UniProt Q12809); assay: Displacement of [3H]Dofetilide from human ERG at 10 uM after 60 mins by scintillation counting analysis relative to control; settings: probe [3H]Dofetilide, read-out: Activity
Cavia porcellus = species on record: Cavia porcellus; assay: Binding affinity to guinea pig Sodium channel site 2 at 10 uM by antagonist radioligand assay relative to control; set-up: scale not given: the % may be the effect or the level left
[24] = molecular target: Sodium-dependent serotonin transporter (Homo sapiens) (UniProt P31645); assay: Binding affinity to human serotonin transporter at 10 uM by antagonist radioligand assay relative to control; set-up: scale not given: the % may be the effect or the level left
[25] = molecular target: Acetylcholinesterase (Homo sapiens) (UniProt P22303); assay: Inhibition of human recombinant ACHE using acetylthiocholine as substrate after 30 mins by spectrophotometric relative to control; set-up: scale not given: the % may be the effect or the level left
Method in brief: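 Run within a commercial off-target panel of receptors and enzymes, with compound tested at a single concentration of 10 μM.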

[26] = molecular target: Inhibitor of nuclear factor kappa-B kinase subunit alpha (Homo sapiens) (UniProt O15111); assay: Inhibition of human recombinant IKKalpha using Ulight-IkappaB-alpha as substrate after 30 mins relative to control; set-up: scale not given: the % may be the effect or the level left
[27] = molecular target: Inhibitor of nuclear factor kappa-B kinase subunit epsilon (Homo sapiens) (UniProt Q14164); assay: Inhibition of human recombinant IKKepsilon using Ulight-FLGFTYVAP as substrate after 90 mins relative to control; set-up: scale not given: the % may be the effect or the level left
Chain of Inhibitor of nuclear factor kappa-B kinase subunit epsilon (Homo sapiens) (Q14164 whole entry): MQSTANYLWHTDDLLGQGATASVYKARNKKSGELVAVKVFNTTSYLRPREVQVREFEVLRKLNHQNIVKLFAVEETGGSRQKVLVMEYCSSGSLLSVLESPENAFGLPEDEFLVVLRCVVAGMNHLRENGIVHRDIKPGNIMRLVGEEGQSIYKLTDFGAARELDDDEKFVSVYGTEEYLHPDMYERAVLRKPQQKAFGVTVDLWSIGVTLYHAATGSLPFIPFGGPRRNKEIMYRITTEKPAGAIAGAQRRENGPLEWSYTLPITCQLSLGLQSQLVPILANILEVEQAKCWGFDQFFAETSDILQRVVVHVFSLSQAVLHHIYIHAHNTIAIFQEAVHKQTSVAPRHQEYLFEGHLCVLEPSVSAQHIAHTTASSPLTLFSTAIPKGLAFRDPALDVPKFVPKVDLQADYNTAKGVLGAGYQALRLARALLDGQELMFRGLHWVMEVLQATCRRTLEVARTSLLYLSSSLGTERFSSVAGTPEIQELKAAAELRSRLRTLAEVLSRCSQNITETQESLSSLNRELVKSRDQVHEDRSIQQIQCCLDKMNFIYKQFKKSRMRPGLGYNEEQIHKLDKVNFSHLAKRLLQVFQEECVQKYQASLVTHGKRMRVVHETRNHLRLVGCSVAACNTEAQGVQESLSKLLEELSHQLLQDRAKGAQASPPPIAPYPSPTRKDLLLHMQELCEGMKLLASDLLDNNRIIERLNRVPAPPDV

Chain of Muscarinic acetylcholine receptor M1 (Homo sapiens) (P11229 whole entry): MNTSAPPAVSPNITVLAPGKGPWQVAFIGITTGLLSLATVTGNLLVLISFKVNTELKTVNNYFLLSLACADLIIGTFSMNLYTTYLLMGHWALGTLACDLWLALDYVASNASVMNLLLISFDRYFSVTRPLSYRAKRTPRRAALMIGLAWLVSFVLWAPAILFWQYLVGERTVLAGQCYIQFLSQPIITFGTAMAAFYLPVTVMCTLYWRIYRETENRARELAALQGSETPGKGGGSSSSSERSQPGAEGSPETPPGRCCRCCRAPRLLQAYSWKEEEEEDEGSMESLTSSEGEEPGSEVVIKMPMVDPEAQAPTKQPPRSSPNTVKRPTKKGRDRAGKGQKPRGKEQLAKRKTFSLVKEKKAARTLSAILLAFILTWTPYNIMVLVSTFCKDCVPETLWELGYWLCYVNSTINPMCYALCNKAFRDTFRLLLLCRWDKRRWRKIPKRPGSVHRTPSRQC
Chain of Cav1.2 (L-type calcium channel) (P22002 whole entry): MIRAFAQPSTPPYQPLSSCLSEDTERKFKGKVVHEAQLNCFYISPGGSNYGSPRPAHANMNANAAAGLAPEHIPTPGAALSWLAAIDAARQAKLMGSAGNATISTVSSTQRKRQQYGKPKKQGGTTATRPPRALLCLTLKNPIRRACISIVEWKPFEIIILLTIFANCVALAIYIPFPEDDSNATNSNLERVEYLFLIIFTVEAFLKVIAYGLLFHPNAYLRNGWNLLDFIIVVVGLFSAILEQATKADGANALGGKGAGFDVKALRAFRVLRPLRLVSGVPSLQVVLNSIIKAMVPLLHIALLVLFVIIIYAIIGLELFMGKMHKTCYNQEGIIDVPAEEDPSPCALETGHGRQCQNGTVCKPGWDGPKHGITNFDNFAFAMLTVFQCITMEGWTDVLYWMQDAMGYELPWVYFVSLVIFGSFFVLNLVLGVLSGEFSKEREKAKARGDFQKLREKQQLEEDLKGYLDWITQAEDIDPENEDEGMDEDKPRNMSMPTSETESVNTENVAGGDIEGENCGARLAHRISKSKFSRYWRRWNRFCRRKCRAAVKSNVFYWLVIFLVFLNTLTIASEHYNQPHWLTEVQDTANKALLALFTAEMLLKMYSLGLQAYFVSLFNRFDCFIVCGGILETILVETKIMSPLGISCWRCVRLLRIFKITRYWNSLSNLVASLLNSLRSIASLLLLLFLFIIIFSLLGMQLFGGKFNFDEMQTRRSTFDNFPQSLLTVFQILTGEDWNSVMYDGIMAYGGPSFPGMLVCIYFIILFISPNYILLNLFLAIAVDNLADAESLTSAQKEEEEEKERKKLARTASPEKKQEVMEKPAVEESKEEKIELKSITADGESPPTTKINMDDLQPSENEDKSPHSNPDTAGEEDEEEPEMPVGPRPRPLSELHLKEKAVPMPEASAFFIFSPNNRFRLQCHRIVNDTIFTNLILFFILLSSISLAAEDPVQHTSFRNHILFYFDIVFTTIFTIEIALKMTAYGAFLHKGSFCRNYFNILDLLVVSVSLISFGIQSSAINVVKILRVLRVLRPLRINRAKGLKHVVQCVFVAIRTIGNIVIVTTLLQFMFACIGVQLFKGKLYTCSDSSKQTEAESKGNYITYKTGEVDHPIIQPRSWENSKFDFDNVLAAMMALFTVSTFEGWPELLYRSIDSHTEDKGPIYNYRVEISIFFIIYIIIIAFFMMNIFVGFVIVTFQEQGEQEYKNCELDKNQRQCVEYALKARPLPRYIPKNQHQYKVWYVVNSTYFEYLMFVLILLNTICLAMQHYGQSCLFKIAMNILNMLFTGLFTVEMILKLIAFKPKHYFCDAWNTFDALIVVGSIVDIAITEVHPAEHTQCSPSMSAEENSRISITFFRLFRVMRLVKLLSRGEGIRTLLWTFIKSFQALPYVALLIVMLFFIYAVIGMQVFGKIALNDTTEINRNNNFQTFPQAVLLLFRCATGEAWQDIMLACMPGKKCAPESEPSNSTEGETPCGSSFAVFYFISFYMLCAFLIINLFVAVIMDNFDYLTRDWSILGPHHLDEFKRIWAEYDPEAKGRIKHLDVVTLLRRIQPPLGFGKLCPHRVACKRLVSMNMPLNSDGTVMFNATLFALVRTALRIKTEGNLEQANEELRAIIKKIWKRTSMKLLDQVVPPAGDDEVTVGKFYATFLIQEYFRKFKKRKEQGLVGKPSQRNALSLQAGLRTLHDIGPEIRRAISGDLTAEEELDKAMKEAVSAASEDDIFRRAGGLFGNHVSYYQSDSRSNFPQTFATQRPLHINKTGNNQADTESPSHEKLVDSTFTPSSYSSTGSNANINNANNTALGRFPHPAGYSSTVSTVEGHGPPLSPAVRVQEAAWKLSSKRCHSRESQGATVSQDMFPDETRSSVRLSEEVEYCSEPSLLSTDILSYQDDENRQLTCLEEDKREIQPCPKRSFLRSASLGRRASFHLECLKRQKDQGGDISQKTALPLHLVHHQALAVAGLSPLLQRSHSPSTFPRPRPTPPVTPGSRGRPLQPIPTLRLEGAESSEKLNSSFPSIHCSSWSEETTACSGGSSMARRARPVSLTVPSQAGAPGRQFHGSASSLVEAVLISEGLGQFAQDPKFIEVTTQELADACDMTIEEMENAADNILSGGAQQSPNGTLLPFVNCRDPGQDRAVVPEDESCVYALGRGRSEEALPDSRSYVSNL
Chain of Sodium-dependent serotonin transporter (Homo sapiens) (P31645 whole entry, looked up): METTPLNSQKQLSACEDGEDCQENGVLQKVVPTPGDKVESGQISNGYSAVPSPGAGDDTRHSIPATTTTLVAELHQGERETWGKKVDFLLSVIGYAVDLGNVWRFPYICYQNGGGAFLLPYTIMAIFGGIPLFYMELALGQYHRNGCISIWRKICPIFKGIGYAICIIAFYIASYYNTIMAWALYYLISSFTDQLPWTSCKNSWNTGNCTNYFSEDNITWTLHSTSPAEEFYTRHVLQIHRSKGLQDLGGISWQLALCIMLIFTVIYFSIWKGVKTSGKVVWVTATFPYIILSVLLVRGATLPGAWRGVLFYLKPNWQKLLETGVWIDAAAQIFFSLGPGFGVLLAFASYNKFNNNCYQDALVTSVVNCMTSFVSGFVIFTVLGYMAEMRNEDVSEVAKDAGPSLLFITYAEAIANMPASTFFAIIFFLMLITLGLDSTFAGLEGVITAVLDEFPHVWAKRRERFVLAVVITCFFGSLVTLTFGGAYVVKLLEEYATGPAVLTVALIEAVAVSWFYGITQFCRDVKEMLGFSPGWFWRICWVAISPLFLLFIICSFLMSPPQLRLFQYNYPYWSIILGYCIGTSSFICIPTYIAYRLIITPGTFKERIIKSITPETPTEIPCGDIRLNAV
Chain of Cannabinoid receptor 1 (Homo sapiens) (P21554 whole entry): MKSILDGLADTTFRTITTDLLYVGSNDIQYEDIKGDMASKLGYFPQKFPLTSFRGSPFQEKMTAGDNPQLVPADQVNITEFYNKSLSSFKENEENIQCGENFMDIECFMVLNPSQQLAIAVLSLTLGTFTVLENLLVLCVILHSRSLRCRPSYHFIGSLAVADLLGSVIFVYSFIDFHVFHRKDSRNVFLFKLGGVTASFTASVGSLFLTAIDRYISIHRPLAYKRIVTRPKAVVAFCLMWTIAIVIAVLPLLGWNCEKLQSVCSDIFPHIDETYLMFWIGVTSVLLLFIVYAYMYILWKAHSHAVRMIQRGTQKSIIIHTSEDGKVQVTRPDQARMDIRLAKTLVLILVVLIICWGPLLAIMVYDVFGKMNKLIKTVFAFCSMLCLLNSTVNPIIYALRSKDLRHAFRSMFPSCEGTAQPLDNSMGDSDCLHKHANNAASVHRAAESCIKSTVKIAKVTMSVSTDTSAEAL
Chain of B2 bradykinin receptor (Homo sapiens) (P30411 whole entry): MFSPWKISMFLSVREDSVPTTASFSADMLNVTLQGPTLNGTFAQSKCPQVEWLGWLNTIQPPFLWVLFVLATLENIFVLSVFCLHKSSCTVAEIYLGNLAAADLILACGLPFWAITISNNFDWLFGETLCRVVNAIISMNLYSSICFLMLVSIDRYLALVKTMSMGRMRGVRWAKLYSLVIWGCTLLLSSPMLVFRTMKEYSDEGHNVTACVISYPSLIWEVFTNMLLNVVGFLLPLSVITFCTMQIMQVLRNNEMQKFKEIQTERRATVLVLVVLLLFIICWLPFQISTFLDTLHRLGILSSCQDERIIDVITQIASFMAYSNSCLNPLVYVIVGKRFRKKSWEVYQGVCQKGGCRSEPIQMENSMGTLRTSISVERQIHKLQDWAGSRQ

Cc1cc(/N=N/c2ccc(S(=O)(=O)NC3CCCC3)cc2)c(N)cc1O
AUC(0-t) [1]: 11.4 µg·h/mL
Activity (Mus musculus [2]): Active
Activity (Mus musculus [3]): Active
Activity (Mus musculus [4]): Non-Toxic
Activity (Mus musculus [5]): Non-Toxic
Activity (Mus musculus [6]): Non-Toxic
Activity (Mus musculus [7]): Non-Toxic
Activity (Mus musculus [8]): Non-Toxic
Activity [9]: 38.1%
Activity [10]: 17.2%
Activity [11]: -2.4%
Activity (Rattus norvegicus): 8.3%
Activity [12]: 24.7%
Activity [13]: 59.3%
Activity [14]: 21.9%
Activity [15]: 36.9%
Activity [16]: 17%
Activity [17]: -10.1%
inhibition at 2 h, 10 µM [18]: 49.8%
Activity [19]: -1.5%
Activity [20]: 4.8%
Activity [21]: -2.7%
Activity [22]: 17.4%
inhibition at […], 10 µM [23]: 42%
inhibition at 1 h, 10 µM (hERG (KCNH2)): 23.6%
Activity (Cavia porcellus): 27.7%
Activity [24]: 15%
Activity [25]: 11.7%
Activity [26]: -14.2%
Activity [27]: -26.2%
